Measurements as given in ChEMBL document CHEMBL5154713, “Illuminating a Dark Kinase: Structure-Guided Design, Synthesis, and Evaluation of a Potent Nek1 Inhibitor and Its Effects on the Embryonic Zebrafish Pronephros” (J Med Chem, 2022).

Key:
[1] = molecular target: Phosphatidylinositol 4,5-bisphosphate 3-kinase catalytic subunit gamma isoform (Homo sapiens) (UniProt P48736); assay: Inhibition of human full length PI3Kgamma assessed as residual activity at 1 uM using phosphatidylinositol-4, 5-bisphosphate as substrate incubated for 40 mins in presence of ATP by HTRF assay relative to control
Sequence of Phosphatidylinositol 4,5-bisphosphate 3-kinase catalytic subunit gamma isoform (Homo sapiens) (P48736 whole entry, looked up, canonical isoform): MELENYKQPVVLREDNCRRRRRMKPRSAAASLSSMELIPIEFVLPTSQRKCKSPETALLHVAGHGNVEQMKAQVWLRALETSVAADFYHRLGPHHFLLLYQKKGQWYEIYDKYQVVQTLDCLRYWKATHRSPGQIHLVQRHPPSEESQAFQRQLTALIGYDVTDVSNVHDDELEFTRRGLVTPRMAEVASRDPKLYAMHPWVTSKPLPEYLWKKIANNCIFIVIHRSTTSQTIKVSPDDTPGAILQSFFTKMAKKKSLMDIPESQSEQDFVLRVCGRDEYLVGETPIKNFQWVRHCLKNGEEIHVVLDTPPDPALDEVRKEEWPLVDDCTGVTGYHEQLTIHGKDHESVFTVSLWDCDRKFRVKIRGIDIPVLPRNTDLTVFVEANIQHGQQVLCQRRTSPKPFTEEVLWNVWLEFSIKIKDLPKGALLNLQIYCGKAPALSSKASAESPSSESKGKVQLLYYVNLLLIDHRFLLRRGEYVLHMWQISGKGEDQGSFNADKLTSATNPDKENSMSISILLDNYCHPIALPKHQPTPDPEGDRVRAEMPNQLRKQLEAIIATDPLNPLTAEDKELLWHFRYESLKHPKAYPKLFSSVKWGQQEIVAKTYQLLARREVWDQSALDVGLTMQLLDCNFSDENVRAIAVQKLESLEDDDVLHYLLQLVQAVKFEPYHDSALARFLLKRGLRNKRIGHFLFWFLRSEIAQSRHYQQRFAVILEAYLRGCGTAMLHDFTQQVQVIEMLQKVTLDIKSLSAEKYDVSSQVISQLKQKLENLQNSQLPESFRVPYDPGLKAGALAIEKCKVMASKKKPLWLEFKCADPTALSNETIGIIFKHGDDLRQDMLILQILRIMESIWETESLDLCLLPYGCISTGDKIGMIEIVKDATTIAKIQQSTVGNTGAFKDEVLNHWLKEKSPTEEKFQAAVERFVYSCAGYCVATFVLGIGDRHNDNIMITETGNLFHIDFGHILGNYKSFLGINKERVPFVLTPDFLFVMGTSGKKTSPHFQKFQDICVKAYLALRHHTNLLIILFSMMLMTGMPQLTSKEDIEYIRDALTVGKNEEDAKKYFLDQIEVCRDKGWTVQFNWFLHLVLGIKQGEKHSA

[2] = molecular target: Inhibitor of nuclear factor kappa-B kinase subunit beta (Homo sapiens) (UniProt O14920); assay: Inhibition of recombinant human full length IKKbeta assessed as residual activity at 1 uM using peptide as substrate incubated for 40 mins in presence of [gamma 33P]-ATP by radiometric scintillation counting assay relative to control
Procedure, shortened: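 Eurofins KinaseProfiler radiometric panel, compound at 1 μM, ATP at 10 μM or within 15 μM of apparent Km. For Nek1 (1−505): 8 mM MOPS pH 7.0, 0.2 mM EDTA, 250 μM peptide, 10 mM Mg acetate, [γ-33P]-ATP, 40 min at room temperature. Stopped with 0.5% phosphoric acid, filtermat spotting, scintillation counting. Mean of two independent experiments.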

[3] = molecular target: Calcium/calmodulin-dependent protein kinase type 1G (Homo sapiens) (UniProt Q96NX5); assay: Inhibition of recombinant full length human CaMK1gamma assessed as residual activity at 1 uM using KKLRRTLSFAEPG as substrate incubated for 40 mins in presence of [gamma-33ATP] by radiometric scintillation counting analysis relative to control
Sequence of Calcium/calmodulin-dependent protein kinase type 1G (Homo sapiens) (Q96NX5 whole entry): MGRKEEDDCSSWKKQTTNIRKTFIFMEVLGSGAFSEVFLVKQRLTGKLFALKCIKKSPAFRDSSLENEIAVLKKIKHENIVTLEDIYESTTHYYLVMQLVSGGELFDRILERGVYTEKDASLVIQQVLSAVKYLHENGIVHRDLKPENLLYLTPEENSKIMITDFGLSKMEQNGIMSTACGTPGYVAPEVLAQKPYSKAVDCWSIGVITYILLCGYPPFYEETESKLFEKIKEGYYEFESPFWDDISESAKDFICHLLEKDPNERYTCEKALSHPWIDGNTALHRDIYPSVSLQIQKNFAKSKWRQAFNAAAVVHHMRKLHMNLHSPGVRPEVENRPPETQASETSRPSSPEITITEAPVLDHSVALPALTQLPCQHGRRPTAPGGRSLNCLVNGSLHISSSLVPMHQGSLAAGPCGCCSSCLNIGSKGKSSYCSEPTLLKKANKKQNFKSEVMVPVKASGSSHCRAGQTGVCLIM
Procedure, shortened: (§1)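 Commercial radiometric panel of 50 kinases. Each recombinant human kinase was tested at a single compound concentration of 1 μM. ATP was set within 15 μM of the apparent Km for ATP for each kinase. Residual activity is relative to control and is the mean of two independent experiments.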

[4] = Toxicity in fluorescence-labelled Zebrafish pronephron assessed as increase in growth of fluid-filled cysts at 10 to 20 uM; set-up: species or system Danio rerio; conditions: in vivo, dose 10-20 µM
Procedure, shortened: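 Wild-type embryos exposed from 6 hpf to E3/0.2% DMSO controls or 10 and 20 μM compound, in E3 with 75 μM PTU. At 48 h, 100 nM PT-Yellow for 20 min, washed, then returned to compound up to 96 h total. Anesthetized embryos imaged in agarose molds by widefield microscopy, 33 Z-slices. Tubule fluorescence and area quantified from summed deconvolved projections. n = 3–5.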

[5] = molecular target: Glycogen synthase kinase-3 beta (Homo sapiens) (UniProt P49841); assay: Inhibition of human GSK3beta (2 to end residues) assessed as residual activity using YRRAAVPPSPSLSRHSSPHQS(p) EDEEE as substrate at 1 uM incubated for 40 mins in presence of [gamma 33P]-ATP by radiometric scintillation counting assay relative to control; procedure, shortened: as §1
[6] = molecular target: CDK6/cyclin D3 (Homo sapiens) (UniProt P30281+Q00534); assay: Inhibition of human full length recombinant CDK6/CyclinD3 assessed as residual activity at 1 uM using histone H1 as substrate incubated for 40 mins in presence of [gamma 33P]-ATP by radiometric scintillation counting assay relative to control; format: protein-complex assay; procedure, shortened: as §1
[7] = tested on: Tyrosine-protein kinase ABL1 (Homo sapiens), P00519 [Q252H]; assay: Inhibition of human Abl Q252H mutant (27 to end residues) assessed as residual activity at 1 uM using EAIYAAPFAKKK as substrate incubated for 40 mins in presence of [gamma 33P]-ATP by radiometric scintillation counting assay relative to control; procedure, shortened: as §1
[8] = molecular target: RAC-alpha serine/threonine-protein kinase (Homo sapiens) (UniProt P31749); assay: Inhibition of human full length Akt1 assessed as residual activity at 1 uM using GRPRTSSFAEGKK as substrate incubated for 40 mins in presence of [gamma 33P]-ATP based radiometric scintillation counting assay relative to control; procedure, shortened: as §1
[9] = molecular target: Serine/threonine-protein kinase tousled-like 1 (Homo sapiens) (UniProt Q9UKI8); assay: Inhibition of human full length recombinant TLK1 assessed as residual activity at 1 uM using casein as substrate incubated for 40 mins in presence of [gamma 33P]-ATP by radiometric scintillation counting assay relative to control; procedure, shortened: as §1
[10] = molecular target: MAP kinase-activated protein kinase 5 (Homo sapiens) (UniProt Q8IW41); assay: Inhibition of human full length PRAK assessed as residual activity at 1 uM using KKLRRTLSVA as substrate incubated for 40 mins in presence of [gamma 33P]-ATP by radiometric scintillation counting assay relative to control; procedure, shortened: as §1
Sequence of MAP kinase-activated protein kinase 5 (Homo sapiens) (Q8IW41 whole entry): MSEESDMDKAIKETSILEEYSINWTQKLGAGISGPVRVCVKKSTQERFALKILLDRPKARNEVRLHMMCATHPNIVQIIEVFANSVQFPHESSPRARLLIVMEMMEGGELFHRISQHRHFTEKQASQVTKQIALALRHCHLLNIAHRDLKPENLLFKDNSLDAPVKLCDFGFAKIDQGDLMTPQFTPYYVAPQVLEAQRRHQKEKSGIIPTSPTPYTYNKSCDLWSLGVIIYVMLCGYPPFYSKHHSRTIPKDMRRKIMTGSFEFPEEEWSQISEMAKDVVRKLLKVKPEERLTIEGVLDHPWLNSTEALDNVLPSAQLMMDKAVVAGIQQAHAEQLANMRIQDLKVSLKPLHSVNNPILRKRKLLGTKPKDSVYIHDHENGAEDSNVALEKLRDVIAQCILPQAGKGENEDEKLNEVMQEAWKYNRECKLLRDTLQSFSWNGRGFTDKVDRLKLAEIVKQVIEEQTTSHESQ

[11] = species on record: Homo sapiens; assay: Inhibition of recombinant full length human CK2alpha2 assessed as residual activity at 1 uM using RRRDDDSDDD as substrate incubated 40 mins in presence of [gamma-33ATP] by scintillation counting based radiometry assay relative to control; procedure, shortened: as §1
[12] = tested on: RAF proto-oncogene serine/threonine-protein kinase (Homo sapiens), P04049 [Y340D,Y341D]; assay: Inhibition of human c-Raf (Raf-1) Y340D/Y341D mutant (306 to end) as residual activity at 1 uM using inactive MEK1 as substrate incubated for 40 mins in presence of [gamma 33P]-ATP by radiometric scintillation counting assay relative to control; procedure, shortened: as §1
[13] = molecular target: Phosphatidylinositol 4,5-bisphosphate 3-kinase catalytic subunit beta isoform (Homo sapiens) (UniProt P42338); assay: Inhibition of human full length recombinant PI3Kbeta assessed as residual activity using phosphatidylinositol 4,5-bisphosphate as substrate at 1 uM incubated for 40 mins in presence of ATP by HTRF assay relative to control
Sequence of Phosphatidylinositol 4,5-bisphosphate 3-kinase catalytic subunit beta isoform (Homo sapiens) (P42338 whole entry, looked up, canonical isoform): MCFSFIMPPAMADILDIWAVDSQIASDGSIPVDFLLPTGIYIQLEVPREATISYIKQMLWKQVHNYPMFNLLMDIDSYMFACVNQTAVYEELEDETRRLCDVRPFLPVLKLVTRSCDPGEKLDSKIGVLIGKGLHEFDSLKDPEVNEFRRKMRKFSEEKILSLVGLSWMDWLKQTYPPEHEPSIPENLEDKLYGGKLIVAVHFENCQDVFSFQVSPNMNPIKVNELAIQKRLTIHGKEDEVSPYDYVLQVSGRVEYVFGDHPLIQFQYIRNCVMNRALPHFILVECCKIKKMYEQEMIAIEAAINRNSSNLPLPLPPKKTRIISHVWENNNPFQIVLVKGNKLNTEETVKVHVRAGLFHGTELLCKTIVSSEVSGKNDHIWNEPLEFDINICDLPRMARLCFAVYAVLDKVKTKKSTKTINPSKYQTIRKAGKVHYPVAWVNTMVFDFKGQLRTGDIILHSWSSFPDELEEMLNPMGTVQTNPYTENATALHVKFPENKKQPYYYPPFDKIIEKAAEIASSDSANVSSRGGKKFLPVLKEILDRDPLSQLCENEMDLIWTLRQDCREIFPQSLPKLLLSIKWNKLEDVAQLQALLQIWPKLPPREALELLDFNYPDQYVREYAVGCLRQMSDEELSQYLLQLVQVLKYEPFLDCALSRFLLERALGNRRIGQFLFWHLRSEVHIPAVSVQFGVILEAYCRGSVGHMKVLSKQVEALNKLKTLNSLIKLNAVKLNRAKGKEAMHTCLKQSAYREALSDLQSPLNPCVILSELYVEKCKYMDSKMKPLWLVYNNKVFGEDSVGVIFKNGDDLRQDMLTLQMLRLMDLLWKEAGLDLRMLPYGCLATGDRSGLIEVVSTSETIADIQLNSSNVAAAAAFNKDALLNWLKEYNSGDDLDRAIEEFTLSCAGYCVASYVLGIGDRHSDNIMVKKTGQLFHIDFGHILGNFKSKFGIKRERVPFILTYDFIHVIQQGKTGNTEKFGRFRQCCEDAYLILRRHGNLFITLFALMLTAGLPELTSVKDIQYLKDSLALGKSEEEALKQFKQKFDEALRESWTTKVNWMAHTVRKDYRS

[14] = molecular target: MAP kinase-activated protein kinase 2 (Homo sapiens) (UniProt P49137); assay: Inhibition of recombinant human MAPKAPK2 (46 to end residues) assessed as residual activity at 1 uM using KKLNRTLSVA as substrate incubated for 40 mins in presence of [gamma-33P]-ATP by radiometric scintillation counting method relative to control; procedure, shortened: as §1
Sequence of MAP kinase-activated protein kinase 2 (Homo sapiens) (P49137 whole entry, looked up): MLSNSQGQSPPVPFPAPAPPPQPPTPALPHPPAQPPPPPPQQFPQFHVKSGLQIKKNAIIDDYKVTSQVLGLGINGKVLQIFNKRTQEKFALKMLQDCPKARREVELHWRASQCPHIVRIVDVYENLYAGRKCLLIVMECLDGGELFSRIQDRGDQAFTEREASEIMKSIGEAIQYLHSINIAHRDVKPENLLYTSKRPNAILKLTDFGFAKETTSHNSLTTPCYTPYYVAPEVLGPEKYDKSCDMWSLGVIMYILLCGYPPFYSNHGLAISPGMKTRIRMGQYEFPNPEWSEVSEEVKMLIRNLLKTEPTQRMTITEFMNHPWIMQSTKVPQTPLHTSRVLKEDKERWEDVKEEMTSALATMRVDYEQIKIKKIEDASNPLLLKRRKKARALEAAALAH

[15] = molecular target: Eukaryotic elongation factor 2 kinase (Homo sapiens) (UniProt O00418); assay: Inhibition of human eEF-2K (2 to end residues) assessed as residual activity at 1 uM using RKKFGESEKTKTKEFL as substrate incubated for 40 mins in presence of [gamma 33P]-ATP by radiometric scintillation counting assay relative to control; procedure, shortened: as §1
Sequence of Eukaryotic elongation factor 2 kinase (Homo sapiens) (O00418 whole entry): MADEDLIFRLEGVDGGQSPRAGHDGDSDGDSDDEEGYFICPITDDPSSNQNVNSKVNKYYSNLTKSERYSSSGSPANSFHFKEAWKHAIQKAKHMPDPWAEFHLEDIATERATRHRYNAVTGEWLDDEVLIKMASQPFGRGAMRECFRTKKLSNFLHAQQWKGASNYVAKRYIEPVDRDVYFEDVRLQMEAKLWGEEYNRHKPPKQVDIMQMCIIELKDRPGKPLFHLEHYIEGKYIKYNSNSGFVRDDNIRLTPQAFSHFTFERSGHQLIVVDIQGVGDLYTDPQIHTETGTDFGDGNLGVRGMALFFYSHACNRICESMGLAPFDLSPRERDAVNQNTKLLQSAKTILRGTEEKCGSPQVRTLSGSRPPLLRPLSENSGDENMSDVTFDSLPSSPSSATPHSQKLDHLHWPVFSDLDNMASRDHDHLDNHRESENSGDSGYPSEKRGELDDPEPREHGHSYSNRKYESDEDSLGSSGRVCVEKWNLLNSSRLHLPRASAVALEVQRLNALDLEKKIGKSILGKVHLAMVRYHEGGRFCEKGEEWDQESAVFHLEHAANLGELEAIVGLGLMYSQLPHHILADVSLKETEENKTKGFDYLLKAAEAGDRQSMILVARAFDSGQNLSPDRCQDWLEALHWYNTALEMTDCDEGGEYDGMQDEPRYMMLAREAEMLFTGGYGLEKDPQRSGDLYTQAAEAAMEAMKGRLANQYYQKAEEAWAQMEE

[16] = molecular target: Tyrosine-protein kinase Lyn (Homo sapiens) (UniProt P07948); assay: Inhibition of recombinant human Lyn assessed as residual activity at 1 uM using poly(Glu, Tyr) 4:1 as substrate after 40 mins in presence of [gamma-33ATP] by scintillation counting based radiometry assay relative to control; procedure, shortened: as §1
[17] = molecular target: Protein kinase C alpha type (Homo sapiens) (UniProt P17252); assay: Inhibition of recombinant human full length PKCalpha assessed as residual activity at 1 uM using histone H1 as substrate measured after 40 mins in presence of [gamma33P]ATP by radiometric scintillation counting method relative to control; procedure, shortened: as §1

## O=S(=O)(N[C@@H](CO)Cc1c[nH]c2ccccc12)c1ccc(-c2ccnc3[nH]ccc23)cc1
[1]
  Activity: > 75%
[2]
  Activity: 36.1%
[3]
  Activity: > 75%
[4]
  Activity: Toxic
[5]
  Activity: > 75%
[6]
  Activity: > 75%
[7]
  Activity: > 75%
[8]
  Activity: > 75%
[9]
  Activity: > 75%
[10]
  Activity: > 75%
[11]
  Activity: > 75%
[12]
  Activity: > 75%
[13]
  Activity: > 75%
[14]
  Activity: > 75%
[15]
  Activity: > 75%
[16]
  Activity: > 75%
[17]
  Activity: > 75%
